Compound activity deposited in PubChem BioAssay by Broad Institute.
Xi reactivation = activators of X-chromosome reactivation in mouse fibroblasts; XiGFP mouse fibroblasts, % GFP-positive cells imaging, 3 d; cells co-treated with 5-aza-dC sensitizer; scaled so ellipticine positive control = 100%; activation, % at 7.58 µM; 0.055% of 360,000 active; AID 743238;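 active means mean normalized replicate activation at least 10% and every replicate at or above 10%; inconclusive means only one of the two criteria met; inactive means mean below 10% and not all replicates reach 10%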;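 further: 0% = median of on-plate neutral control wells and 100% = ellipticine 6 µM median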
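assay system = SV40-immortalized XiGFP fibroblast cells, line 68-5-11 | buffer or medium = DMEM plus 5-aza-dC sensitizer | doses = single-point pinned compound dosing | times = 3-day compound exposure, then 15 min fixation at room temperature | benchmarks = positive control ellipticine, 6 µM final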
E-selectin induc = induces E-selectin expression in human endothelial cells | P16581 | HUVEC E-selectin immunofluorescence imaging; normalized: neutral wells 0, TNF-alpha wells 100 | activation, % at 7.58 µM | 0.37% of 260,000 active;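 active means mean E-selectin-positive cell signal at least 10% of the positive control, reached in at least 60% of replicates, without over 20% cell loss; inconclusive means no rule given, readout overlaps actives, possibly toxicity-flagged; inactive means the rest, including those meeting only one limit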
Target sequence (P16581 whole entry, looked up): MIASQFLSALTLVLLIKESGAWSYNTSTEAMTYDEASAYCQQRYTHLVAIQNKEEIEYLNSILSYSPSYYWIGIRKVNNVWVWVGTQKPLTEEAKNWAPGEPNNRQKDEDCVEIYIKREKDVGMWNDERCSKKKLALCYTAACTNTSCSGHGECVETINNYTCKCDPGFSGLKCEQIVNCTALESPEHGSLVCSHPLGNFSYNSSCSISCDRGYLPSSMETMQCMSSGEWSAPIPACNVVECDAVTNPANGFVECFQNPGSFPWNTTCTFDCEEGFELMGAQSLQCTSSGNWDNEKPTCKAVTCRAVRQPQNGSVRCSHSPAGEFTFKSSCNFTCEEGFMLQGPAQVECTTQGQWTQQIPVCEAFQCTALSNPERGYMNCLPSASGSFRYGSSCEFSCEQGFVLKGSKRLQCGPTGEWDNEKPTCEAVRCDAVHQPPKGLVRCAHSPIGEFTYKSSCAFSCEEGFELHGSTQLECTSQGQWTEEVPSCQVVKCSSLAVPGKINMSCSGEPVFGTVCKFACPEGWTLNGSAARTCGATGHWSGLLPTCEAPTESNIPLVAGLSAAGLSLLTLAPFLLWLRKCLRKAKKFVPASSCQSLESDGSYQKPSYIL
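Read-out: % PE-positive cells | Test system: HUVEC | Doses: One compound dose added by pin transfer | Buffer or medium: EGM-2 over gelatin coat | Signal: Immunofluorescence imaging | Benchmarks: TNF-alpha, DMSO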
Statin myotox sup = suppressors of simvastatin-induced myotoxicity in C2C12 myotubes; ATP luminescence, 48 h; scaled: DMSO 0, geranylgeraniol control 100; rescue of ATP level, % at 7.49 µM; 0.78% of 330,000 active; AID 602340;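 active means mean ATP rescue above about 67%, or every replicate alone reaching that limit, limit read from the data, passing the limit was not always enough; inconclusive means no clear call, values can overlap the other calls; inactive means mean under the limit and some replicate under it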;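 further: myotubes were challenged with 10 µM simvastatin during compound exposure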
PglD DTNB = PglD (C. jejuni) enzyme inhibition; purified PglD enzyme, DTNB colorimetric CoA detection; inhibition, % at 12.5 µM; 0.098% of 360,000 active; AID 602405; in the data active means inhibition above about 16%, passing the limit was not always enough; inconclusive means no clear call, values can overlap the other calls
DENV2 CPE = DENV2-induced cell death inhibition | CPE inhibition, % at 9.99 µM | DENV2-infected cells, cytopathic effect rescue, plate reader | 1.7% of 350,000 active; in the data active means CPE inhibition above about 20%, passing the limit was not always enough; inconclusive means no clear call, values can overlap the other calls; tested in BHK-21 cells;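 further: 0% = median of neutral control wells and 100% = median of positive control wells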
FGF22 binding = binders of recombinant human FGF22 by thermal shift | Q9HCT0 | 1.5% of 340,000 active | SYPRO orange fluorescence; percent of sucrose octasulfate shift, DMSO zero | activity (Tm shift, normalised), % at 9.99 µM;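 active means mean Tm shift, scaled 0 neutral to 100 positive control, at about 1.3% or above, every replicate too, limit read from the data; inconclusive means no clear call, values can overlap the other calls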
Numbers without * were called inactive; ? = inconclusive; nt = no result given. Rows were chosen to be rich in hits. Some 3.3% of all compounds tested hit in one or more screens of this group.

SMILES	Xi reactivation	E-selectin induc	Statin myotox sup	PglD DTNB	DENV2 CPE	FGF22 binding
CNc1ccccc1C(=O)OCC(=O)c1ccccc1	nt	nt	-17.1	0.1	32.0*	-0.2
CC(C)NC(=O)COC(=O)c1ccccc1C(=O)c1ccccc1	0.1	nt	nt	nt	1.3	44.1*
Cc1cc(Cn2nc(C(=O)NCc3cccc(Br)c3)cc2-c2ccccc2)on1	0.1	-0.1	5.8	0.2	1.4	0.1
COc1ccc2c3c([nH]c2c1)[C@@H](CO)N(C(=O)NC(C)C)CC31CCN(C(=O)c2cccnc2)CC1	0.2	-0.1	nt	nt	-7.0	-0.1
C[C@H](CO)N1C[C@H](C)[C@H](CN(C)C(=O)Cc2ccccn2)Oc2ncc(C#CC3CC3)cc2C1=O	-0.9	1.5	-0.8	0.1	24.7*	0.1
Cc1cc(S(=O)(=O)N2CCCC(C(=O)Nc3ccc(C(=O)O)cc3)C2)ccc1Cl (stereo not given)	0.0	nt	-23.0	nt	-1.5	43.3*
CC(C)NC(=O)N(C)C[C@H]1Oc2ccc(NC(=O)Cn3cnnn3)cc2CC(=O)N([C@H](C)CO)C[C@@H]1C	0.1	-6.8	-16.7	0.0	0.8	-0.1
CC(=O)N1CC2(C1)[C@H](c1ccc(-c3ccc(F)cc3)cc1)[C@H](CO)N2C(C)=O	0.0	0.4	nt	nt	82.5*	-0.2
COc1ccc(/C=C/C(=O)c2cc3c(cc2N)OCO3)cc1	0.0	nt	nt	nt	-2.3	43.2*
COc1cccc(CNC(=O)C[C@H]2CC[C@H]3[C@@H](COc4ccc(NC(C)=O)cc4C(=O)N3C)O2)c1	0.3	-0.1	nt	nt	28.1*	nt
Cc1cc(C)c(S(=O)(=O)NCCn2c(C)cc3ccccc32)c(C)c1	0.0	100.7*	3.5	-4.2	-4.8	0.0
CC[n+]1ccc(/C=C/c2ccc(N(C)C)cc2)c2ccccc21	0.1	114.6*	nt	nt	-0.9	41.4
CCN(C(=O)COC(=O)c1ccccc1OCc1ccc(Cl)cc1)C1CCS(=O)(=O)C1 (stereo not given)	0.3	-0.6	4.7	-0.4	0.7	43.4*
COc1ccc(-c2nc(S(=O)(=O)c3ccccc3)c(N3CCN(C)CC3)o2)cc1	0.0	0.1	2.4	-0.2	-8.6	46.5*
O=C(Cc1ccncc1)N1C[C@@H]2N[C@H](C1)C2c1ccc(-c2ccncc2)cc1 (stereo not given in full)	0.0	0.2	nt	nt	5.2	nt
Cc1ccc(C)c(N2CCN(C(=O)c3ccc(Cl)c(NC4=NC5CS(=O)(=O)CC5S4)c3)CC2)c1 (stereo not given)	0.1	-0.5	1.4	1.1	28.0*	-0.1
C[C@H](CO)N1C[C@H](C)[C@H](CN(C)C(=O)Nc2ccc(F)cc2)Oc2ccc(NC(=O)Nc3ccc(C(F)(F)F)cc3)cc2C1=O	-1.0	0.0	30.0	0.1	-4.4	-0.1
CCCCn1nc(C(=O)Nc2ccc3c(c2)OCO3)c2ccccc2c1=O	0.2	0.1	-6.7	5.9	36.2*	0.1
Cc1cccc(S(=O)(=O)N[C@H]2CC[C@@H](CCNC(=O)c3cnccn3)O[C@@H]2CO)c1	-0.5	-0.2	-8.4	11.7	-2.0	0.2
C[C@@H]1CN([C@@H](C)CO)C(=O)c2cccc(NS(=O)(=O)c3cn(C)cn3)c2O[C@H]1CN(C)Cc1ccncc1	-0.8	53.4*	4.5	-8.3	-0.4	0.0
COCCN(C[C@H]1[C@H](c2ccccc2)[C@H](CO)N1C(C)=O)C(=O)c1ccncc1	0.0	0.1	8.5	-1.8	25.3*	0.0
Cc1ccc(S(=O)(=O)N/N=C2/CC(c3ccccc3)Oc3ccccc32)cc1 (stereo not given)	nt	nt	87.8*	2.4	nt	nt
CN(NS(=O)(=O)c1ccccc1)c1nc2ccccc2nc1C(F)(F)F	nt	nt	-30.1	-4.4	nt	nt
C[C@H]1CN([C@@H](C)CO)C(=O)c2cccc(NC(=O)c3ccc(-c4nccs4)cc3)c2O[C@@H]1CN(C)C(=O)NC1CCCCC1	-0.8	-3.5	6.3	-2.9	0.4	-0.4
COCC#Cc1cnc2c(c1)C(=O)N([C@H](C)CO)C[C@@H](C)[C@H](CN(C)C(=O)CN1CCOCC1)O2	-1.2	0.0	-13.1	0.3	6.3	0.3
SMILES	Xi reactivation	E-selectin induc	Statin myotox sup	PglD DTNB	DENV2 CPE	FGF22 binding
O=C(C[C@H]1C[C@@H]2c3cc(NC(=O)NC4CCCC4)ccc3O[C@@H]2[C@H](CO)O1)NCc1cccnc1	0.0	0.0	nt	nt	12.8	0.4
O=C(Nc1ccc(-c2ccccc2)cc1)[C@@H]1[C@@H](CO)[C@@H]2Cn3c(cccc3=O)[C@H]1N2Cc1ccccc1	1.1	-1.6	-3.5	-0.7	-3.0	-0.1
COc1ccc2c3c([nH]c2c1)[C@H](CO)N(Cc1ccccc1F)CC31CN(C(=O)C2CCC2)C1	0.3	-0.7	nt	nt	9.1	0.0
Cc1cc(CN2CCCC(CO)(Cc3cccc(Cl)c3)C2)n[nH]1 (stereo not given)	-0.1	nt	nt	nt	-0.2	43.5*
COc1ccc(-c2nc(CCl)cs2)cc1OC	0.1	nt	1.2	1.8	9.3	0.1
O=C(NNC(=O)c1ccncc1)Nc1ccc(N=Nc2ccccc2)cc1	0.0	-0.9	100.1*	-5.7	-7.7	-0.2
O=C(C[C@@H]1C[C@@H]2c3cc(NC(=O)c4ccc5c(c4)OCO5)ccc3O[C@@H]2[C@H](CO)O1)NCc1cccnc1	0.0	0.2	-1.4	-1.8	-3.8	-0.1
CC(=O)Nc1cc(-c2nn(C)c(=O)c3ccccc23)ccc1N1CCOCC1	nt	nt	105.7*	1.3	nt	nt
O=C(c1ccncc1)N1N=C(C2CC2)CC1(O)C(F)(F)F (stereo not given)	0.2	0.0	nt	nt	-3.0	0.5
CNC(=O)C[C@@H]1CC[C@H]2[C@@H](COC[C@H](O)CN2Cc2ccc(C(F)(F)F)cc2)O1	0.0	0.0	-6.3	-0.1	1.8	0.2
C[C@@H]1CN([C@H](C)CO)C(=O)Cc2cc(NC(=O)CCCCCC(=O)Nc3ccccc3N)ccc2O[C@@H]1CN(C)Cc1ccncc1	-0.1	nt	11.4	-0.2	4.6	0.0
CC(=O)N(C)C[C@@H]1Oc2ccccc2C(=O)N(C)C[C@@H]1C	0.3	nt	nt	nt	nt	nt
C[C@H]1CN([C@@H](C)CO)C(=O)c2c(c3ccccc3n2C)-c2ccccc2CO[C@H]1CN(C)CC1CCCCC1	0.9	nt	nt	nt	nt	nt
